Screening data (PubChem)
MrgX1 antag: antagonists of human MrgX1 receptor; B-score at 10 µM; Q96LB2; AID 588676; MRGX1-HEK293 calcium flux, Fluo-4, BAM8-22 antagonism; active compounds read low; 310,000 compounds, 1.3% hits;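 active means calcium-response B-score plate-corrected more than 3 library SD below zero, starting fluorescence within 5 deviations, no agonist response on first addition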;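 further: peak minus trough fluorescence over baseline after final BAM8-22 challenge near maximal dose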
Target sequence (Q96LB2 whole entry, looked up): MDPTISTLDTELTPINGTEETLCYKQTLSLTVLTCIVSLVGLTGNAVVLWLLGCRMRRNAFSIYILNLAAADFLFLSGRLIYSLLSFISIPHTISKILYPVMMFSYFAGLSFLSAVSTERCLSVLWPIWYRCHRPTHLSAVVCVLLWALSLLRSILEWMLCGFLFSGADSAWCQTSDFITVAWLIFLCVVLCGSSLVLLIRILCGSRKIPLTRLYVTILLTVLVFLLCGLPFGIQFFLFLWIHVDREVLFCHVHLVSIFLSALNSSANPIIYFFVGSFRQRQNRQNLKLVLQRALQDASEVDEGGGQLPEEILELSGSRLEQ
RGS4 block: inhibitors of human RGS4; P49798; HEK293 M3R/RGS4 inducible, Fluo-4 calcium flux; active compounds read high; triggered by carbachol at its EC20; B-score at 10 µM; 310,000 compounds, 0.45% hits;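 active means B-score, a plate-corrected calcium signal, over three deviations above library mean, with baseline fluorescence within five deviations of library mean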;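 further: RGS4 expression induced by doxycycline in cells with stable M3 receptor; B-score is computed from the integrated fluorescence ratio over baseline after carbachol; higher B-score means a larger calcium signal and so more RGS4 inhibition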
Target sequence (P49798 whole entry, looked up): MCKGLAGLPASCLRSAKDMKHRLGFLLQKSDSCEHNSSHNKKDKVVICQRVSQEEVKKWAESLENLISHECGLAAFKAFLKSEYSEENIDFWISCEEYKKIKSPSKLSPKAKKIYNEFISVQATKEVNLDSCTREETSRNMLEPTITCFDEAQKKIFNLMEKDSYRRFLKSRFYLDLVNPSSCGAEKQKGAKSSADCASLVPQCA
RGS4 pot: potentiators or activators of RGS4 | AID 463111 | 310,000 compounds, 0.92% hits | B-score at 10 µM | HEK293 M3R/inducible RGS4, carbachol calcium flux Fluo4; active compounds read low;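 active means B-score of the integrated calcium signal more than 4 SD below the library mean, with starting fluorescence not abnormally high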;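 further: negative B-score means reduced calcium response which marks RGS4 activation or potentiation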
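System – HEK293 FlpIn-TREx cells, stable M3R, doxycycline-inducible RGS4 · Reagent – ECmax carbachol challenge · Times – compound preincubation 20 min at room temperature before agonist · Technique – Fluo4 fluorescence kinetic imaging of calcium · Measure – B score of integrated Fluo4 ratio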
MrgX1 agonist: agonists of human MrgX1 receptor. Q96LB2. 310,000 compounds, 0.44% hits. MrgX1-HEK293 cells, Fluo-4 calcium fluorescence, agonist mode; active compounds read high. B-score at 10 µM;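 active means calcium response B-score plate-corrected fluorescence ratio at least 3 library SD, with starting fluorescence B-score inside 5 SD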
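System – MrgX1-expressing HEK293 cells · Incubation – cells plated overnight, dye loaded 0.5 h 37 °C, 0.5 h room temperature · Technique – kinetic Fluo-4 NW fluorescence of intracellular calcium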
MrgX1 PAM: human MrgX1 positive allosteric modulation, primary screen | Q96LB2 | MrgX1-HEK293, Fluo-4 calcium flux, FDSS; active compounds read high | B-score at 10 µM | 310,000 compounds, 0.63% hits | AID 588675;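 active means plate-corrected calcium response at least 3 library SD above typical, normal starting fluorescence, not activating the receptor alone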;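 further: compound read alongside a low EC10 to EC30 dose of BAM8-22 agonist; peak minus trough fluorescence over baseline measured at the second addition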
MrgX1 ag reconf: confirmation of human MrgX1 receptor agonists. shares compounds with MrgX1 agonist. MrgX1-HEK293, Fluo-4 calcium fluorescence, FDSS. activation, % at 10 µM. 600 compounds, 78% hits;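 active means calcium signal rise, corrected for plate position, at least 3 library SD high, with starting brightness within 5 such deviations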; further: reference of the scale not given here
HEK293 Ca flux: activity in parental HEK293 cells lacking MrgX1; AID 624111; Fluo-4 calcium fluorescence, FDSS; shares compounds with MrgX1 antag; fluorescence ratio F(max-min)/F0 at 10 µM; 4,000 compounds, 2% hits;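 active means duplicate-averaged calcium fluorescence ratio at least three times the standard deviation of buffer wells, a nonspecific response in parental cells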
HEK293 Ca counter: activity in parental HEK293 cells without MrgX1; shares compounds with MrgX1 antag; parental HEK293 calcium flux, Fluo-4 fluorescence ratio; active compounds read high; fluorescence ratio F(max-min)/F0 at 10 µM; 4,000 compounds, 0.4% hits; AID 624114;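 active means calcium fluorescence ratio, averaged over duplicates, at least 3 SD of the buffer-well ratio, meaning a nonspecific response in receptor-free cells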;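 further: untransfected parental HEK293 lacking MrgX1 used as counterscreen for MrgX1 allosteric activators; fluorescence change taken during the second addition on a kinetic imager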
HEK293 Ca cntr2: counter-screen for MrgX1 activators: effect in parental HEK293 cells | Fluo-4 calcium fluorescence (FDSS); active compounds read high | 4,000 compounds, 8.7% hits | fluorescence ratio F(max-min)/F0 at 10 µM | shares compounds with MrgX1 antag | AID 624115;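 active means calcium fluorescence ratio at least three times the spread of buffer wells, meaning a non-specific response in parental cells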
Active calls of the source: *; i = inactive; nt = no result shown. A selection: hits, their analogues and other compounds. The true share with any hit is near 3.5%.

SMILES	MrgX1 antag	RGS4 block	RGS4 pot	MrgX1 agonist	MrgX1 PAM	MrgX1 ag reconf	HEK293 Ca flux	HEK293 Ca counter	HEK293 Ca cntr2
COCc1cc(N2CCN(c3ccccc3F)CC2)nc(-c2ccccc2)n1	i	i	i	i	i	nt	nt	nt	nt
CCOc1cc(/C=C2\C(=N)N3N=C(C)SC3=NC2=O)ccc1OCCOc1cccc(OC)c1	i	i	i	i	i	nt	nt	nt	nt
Cn1c2ccccc2c(=O)c2c(=O)n(C3CCCCC3)c(-c3ccco3)nc21	i	i	i	91*	i	589%*	i	i	113*
CC(=O)Nc1cccc(C(=O)N2CCC(n3nccc3NC(=O)CC(C)C)CC2)c1	i	i	i	i	i	nt	nt	nt	nt
CCOc1cc(C)c(C(C)C)cc1S(=O)(=O)N1CCOCC1	i	i	i	i	i	nt	nt	nt	nt
O=C(NCCc1ccccc1C(F)(F)F)C1CCC(=O)N(CCCN2CCCC2=O)C1 (stereo unspecified)	i	i	i	i	i	nt	nt	nt	nt
COc1ccccc1-c1c(C)oc2cc(OC(=O)c3ccco3)ccc2c1=O	i	i	i	i	i	nt	nt	nt	nt
CC(C)c1[nH]nc2c1C(c1ccco1)C(C#N)=C(N)O2 (stereo unspecified)	i	i	i	27*	i	i	i	i	i
O=C(NC(=S)NNC(=O)c1ccccc1O)c1ccccc1	i	i	i	93*	i	478%*	i	i	86*
CCOC(=O)C1CCN(CC(=O)c2ccc(O)c(C)c2O)CC1	i	i	i	i	i	nt	nt	nt	nt
Cc1cccc(NC2=NC(=S)N(c3cccc(C(=O)O)c3)C23CCCCC3)c1	i	i	i	i	i	nt	nt	nt	nt
CCOC(=O)c1[nH]c2ccc(F)cc2c1N=C(C)N(CC)CC	i	i	i	50*	i	116%*	i	i	i
COCC(=O)c1[nH]c2ccccc2c1C	i	i	i	41*	i	196%*	i	i	i
Cc1ccc2nc(/C(C#N)=C\c3ccc(N4CCOCC4)o3)[nH]c2c1	i	i	i	68*	i	i	0.33*	i	i
CC1CCN(C(=O)CSc2n[nH]c(-c3cccs3)n2)CC1	i	i	i	i	i	nt	nt	nt	nt
O=C(NC(=S)NNC(=O)c1cccs1)c1ccc(Br)o1	i	i	i	100*	i	710%*	i	i	137*
COc1ccccc1CN1CCN(S(=O)(=O)c2ccc(C)cc2)CC1	i	i	i	i	i	nt	nt	nt	nt
COc1ccccc1N1CCN(C2CCCCC2NS(=O)(=O)c2ccc(Cl)cc2)CC1 (stereo unspecified)	i	i	i	48*	i	241%*	i	i	i
Cc1cccc(C(=O)OCC(=O)N2CCC(c3ccccc3)=N2)c1O	i	i	i	i	i	nt	nt	nt	nt
Cc1ccc(S(=O)(=O)N2CCC(C(=O)NNC(=O)c3ccc(F)cc3)CC2)cc1	i	i	i	i	i	nt	nt	nt	nt
CC(=Nc1cccc(O)c1)c1sc2ccccc2c1O	i	i	i	28*	i	144%*	i	i	i
O=C(Nc1nnc(-c2cccs2)o1)c1cc(-c2ccccc2)nc2ccccc12	i	i	i	i	i	nt	nt	nt	nt
CN(C)c1nc(N)c(C(=O)N=C(N)N)nc1Cl	i	i	i	35*	i	170%*	i	i	i
Fc1ccc(CCNC(=S)Nc2ccc(F)c(Cl)c2)cc1	i	i	i	30*	i	150%*	i	i	i
Cc1ccccc1NS(=O)(=O)c1ccc(C(=O)N2CCCC2)cc1	i	i	i	i	i	nt	nt	nt	nt
SMILES	MrgX1 antag	RGS4 block	RGS4 pot	MrgX1 agonist	MrgX1 PAM	MrgX1 ag reconf	HEK293 Ca flux	HEK293 Ca counter	HEK293 Ca cntr2
CC(C)n1c(-c2ccc(N(C)C)cc2)nc2ccccc21	i	nt	nt	30*	i	162%*	i	i	i
CCCc1ccc(C(=O)NC(=O)c2ccccc2O)cc1	i	i	i	61*	i	187%*	i	i	64*
CC(=O)Nc1ccc(N/C(N)=N/c2nc(C)cc(C)n2)cc1	i	i	i	i	i	nt	nt	nt	nt
N/C(=N\NS(=O)(=O)c1ccccc1Cl)c1ccccn1	i	i	i	i	i	nt	nt	nt	nt
O=c1c2cc(Br)ccc2nc(-c2cccc(C(F)(F)F)c2)n1O	i	i	i	119*	i	620%*	i	i	144*
CC(C)OC(=O)CN1C(=O)S/C(=C/c2ccc(N3CCCCC3)o2)C1=O	i	i	i	64*	i	i	0.079*	i	i
O=C(CCC1CCCC1)c1c(O)c2ccccc2oc1=O	i	i	i	87*	i	564%*	i	i	111*
COc1ccc(NC(=O)Cc2c(SC)c3ccccc3n2Cc2ccccc2)cc1	i	i	i	i	i	nt	nt	nt	nt
CCn1c(-c2ccc(N(C)C)cc2)nc2ccccc21	i	i	i	31*	i	87%*	i	i	i
CCOC1=C/C(=C/c2c(N)n3nc(CC(=O)N4CCCCC4)sc3nc2=O)C=CC1=O	i	i	i	i	i	nt	nt	nt	nt
CC1(c2ccc(OC(F)F)cc2)NC(=O)N(CC(=O)c2ccc3c(c2)OCO3)C1=O (stereo unspecified)	i	i	i	35*	i	176%*	i	i	55*
COc1ccc(N2C(=O)C3C(C2=O)C(C(=O)c2ccc(Cl)cc2)N2CCCC32)cc1 (stereo unspecified)	i	i	i	72*	i	i	i	i	i
COc1ccc(-c2[nH]ncc2CN2CCCO2)cc1F	i	i	i	i	i	nt	nt	nt	nt
Cc1ccc(C(=O)NNC(=S)NC(=O)c2ccco2)cc1	i	i	i	135*	i	681%*	i	i	123*
CCCNCC1C(Oc2ccc(Cl)cc2)C(=O)N1c1ccccc1C (stereo unspecified)	i	i	i	i	i	nt	nt	nt	nt
